Results reported in ChEMBL document CHEMBL5715950, “Characterization of molecular and cellular functions of the cyclin-dependent kinase CDK9 using a novel specific inhibitor” (Br J Pharmacol, 2014).
The source made the active and inactive calls. The rule behind the calls is not given here.

How the values were obtained:
[1] = target: Cyclin-dependent kinase 9 (Homo sapiens) (UniProt P50750); experiment: Inhibition of CDK9 in human A549 cells assessed as downregulation of PLK2 mRNA expression at 1 to 10 uM incubated for 90 mins by RT-qPCR analysis relative to control; assay type: cell-based; conditions: dose 1-10 µM
Cyclin-dependent kinase 9 (Homo sapiens), sequence (P50750 whole entry, the tested form may be a part): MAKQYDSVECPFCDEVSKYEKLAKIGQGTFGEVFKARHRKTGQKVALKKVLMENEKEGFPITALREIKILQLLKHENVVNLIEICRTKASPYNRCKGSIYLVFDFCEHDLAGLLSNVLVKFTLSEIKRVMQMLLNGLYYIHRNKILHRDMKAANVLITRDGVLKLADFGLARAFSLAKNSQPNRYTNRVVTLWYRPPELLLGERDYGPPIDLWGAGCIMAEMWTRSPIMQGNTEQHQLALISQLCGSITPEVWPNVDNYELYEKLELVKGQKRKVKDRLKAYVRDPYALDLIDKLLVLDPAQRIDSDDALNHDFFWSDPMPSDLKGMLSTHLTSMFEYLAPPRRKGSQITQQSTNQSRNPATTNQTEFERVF

[2] = target: Mitogen-activated protein kinase kinase kinase kinase 4 (Homo sapiens, UniProt O95819); experiment: Inhibition of MAP4K4 (unknown origin) assessed as residual activity at 10 uM incubated for 120 mins in presence of 33P-ATP by radiometric kinase assay relative to control
Mitogen-activated protein kinase kinase kinase kinase 4, sequence (O95819 2-1239 limits assumed): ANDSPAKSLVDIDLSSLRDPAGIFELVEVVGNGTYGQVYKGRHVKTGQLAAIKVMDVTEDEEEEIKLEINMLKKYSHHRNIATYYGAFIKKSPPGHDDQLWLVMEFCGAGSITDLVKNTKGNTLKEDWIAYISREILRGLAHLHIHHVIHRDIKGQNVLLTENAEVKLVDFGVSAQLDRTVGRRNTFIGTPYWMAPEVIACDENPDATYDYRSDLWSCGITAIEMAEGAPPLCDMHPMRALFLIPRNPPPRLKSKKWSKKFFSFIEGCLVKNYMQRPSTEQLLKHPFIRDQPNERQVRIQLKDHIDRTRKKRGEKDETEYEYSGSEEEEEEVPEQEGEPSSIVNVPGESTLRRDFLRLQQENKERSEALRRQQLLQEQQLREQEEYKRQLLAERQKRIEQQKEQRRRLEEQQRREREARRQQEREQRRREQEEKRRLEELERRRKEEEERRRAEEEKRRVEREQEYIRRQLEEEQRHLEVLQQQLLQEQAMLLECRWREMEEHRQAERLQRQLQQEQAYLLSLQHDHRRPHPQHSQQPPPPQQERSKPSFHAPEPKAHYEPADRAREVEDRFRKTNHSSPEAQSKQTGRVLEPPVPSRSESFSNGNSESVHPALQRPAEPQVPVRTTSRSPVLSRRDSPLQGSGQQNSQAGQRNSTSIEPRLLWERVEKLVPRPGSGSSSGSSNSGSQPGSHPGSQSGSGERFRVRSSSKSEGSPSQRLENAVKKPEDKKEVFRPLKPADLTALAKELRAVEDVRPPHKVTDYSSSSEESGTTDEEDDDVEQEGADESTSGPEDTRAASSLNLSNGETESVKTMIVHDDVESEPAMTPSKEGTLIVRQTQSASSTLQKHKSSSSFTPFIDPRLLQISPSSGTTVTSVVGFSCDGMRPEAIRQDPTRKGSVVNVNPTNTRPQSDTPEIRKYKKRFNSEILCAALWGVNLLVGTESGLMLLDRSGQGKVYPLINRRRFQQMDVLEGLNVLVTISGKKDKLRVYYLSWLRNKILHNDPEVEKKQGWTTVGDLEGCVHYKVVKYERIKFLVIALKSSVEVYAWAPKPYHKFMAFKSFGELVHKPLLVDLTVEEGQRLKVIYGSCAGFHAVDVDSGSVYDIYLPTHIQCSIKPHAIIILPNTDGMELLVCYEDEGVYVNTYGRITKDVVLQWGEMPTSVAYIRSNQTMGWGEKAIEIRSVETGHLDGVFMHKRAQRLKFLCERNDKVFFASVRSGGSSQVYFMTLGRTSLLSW

[3] = target: Cyclin-dependent kinase 9 (Homo sapiens) (UniProt P50750); experiment: Inhibition of CDK9 in human HeLa cells assessed as upregulation of serine 7 phosphorylation at 10 uM incubated for 1 hr by chromatin immunoprecipitation assay; assay type: cell-based
[4] = target: CDK9/cyclin T1 (Homo sapiens) (UniProt O60563+P50750); experiment: Inhibition of CDK9/Cyclin T1 (unknown origin) assessed as residual activity at 10 uM incubated for 120 mins in presence of 33P-ATP by radiometric kinase assay relative to control; assay type: protein-complex assay
HeLa [5] = experiment: Inhibition of RNA synthesis in human HeLa cells stably transfected with luciferase reporter gene incubated for 30 mins followed by doxycycline addition and measured after 60 mins by RT-qPCR analysis; assay type: functional, cell-based; conditions: time 90.0 min
In short: (§1)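 Stably transfected HeLa cells carrying a tetracycline-inducible luciferase reporter: inhibitor or DMSO for 30 min, then 1 μg/mL doxycycline for 60 min. De novo reporter transcripts measured by RT-qPCR.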

[6] = target: Cyclin-dependent kinase 9 (Homo sapiens) (UniProt P50750); experiment: Inhibition of CDK9 in human THP-1 cells assessed as downregulation of MED1 mRNA expression by RT-qPCR analysis; assay type: cell-based
[7] = target: Cyclin-dependent kinase 9 (Mus musculus) (UniProt Q99J95); experiment: Inhibition of CDK9 in mouse Embryonic stem cell assessed as downregulation of Serine 2 phosphorylation by measuring fold decrease at 10 uM incubated for 90 mins by Western blotting analysis; assay type: cell-based
Cyclin-dependent kinase 9 (Mus musculus), sequence (Q99J95 whole entry, the tested form may be a part): as the sequence (P50750 whole entry, the tested form may be a part) above, with S17T, R37K, K40Q, N258K, Y262F counted along it
In short: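 Mouse embryonic stem cells treated with 10 μM inhibitor or DMSO for 90 or 180 min; whole-cell Western blot for RNAPII CTD Ser2-P. Band signals quantified densitometrically and normalised to total RNAPII.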

[8] = target: Cyclin-dependent kinase 9 (Mus musculus) (UniProt Q99J95); experiment: Inhibition of CDK9 in mouse Embryonic stem cell assessed as downregulation of MYC mRNA expression at 2.5 to 40 uM incubated for 90 mins by RT-qPCR analysis relative to control; assay type: cell-based; conditions: dose 2.5-40 µM
[9] = Transcription level in human HEK293T cells nuclear extract fused with Gal4-VP16 at 10 uM in presence of ATP by phosphorimaging analysis relative to control; conditions: HEK-293T
[10] = target: Glycogen synthase kinase-3 alpha (Homo sapiens, UniProt P49840); experiment: Inhibition of GSK3A (unknown origin) assessed as residual activity at 10 uM incubated for 120 mins in presence of 33P-ATP by radiometric kinase assay relative to control
Glycogen synthase kinase-3 alpha, sequence (P49840 2-483 limits assumed): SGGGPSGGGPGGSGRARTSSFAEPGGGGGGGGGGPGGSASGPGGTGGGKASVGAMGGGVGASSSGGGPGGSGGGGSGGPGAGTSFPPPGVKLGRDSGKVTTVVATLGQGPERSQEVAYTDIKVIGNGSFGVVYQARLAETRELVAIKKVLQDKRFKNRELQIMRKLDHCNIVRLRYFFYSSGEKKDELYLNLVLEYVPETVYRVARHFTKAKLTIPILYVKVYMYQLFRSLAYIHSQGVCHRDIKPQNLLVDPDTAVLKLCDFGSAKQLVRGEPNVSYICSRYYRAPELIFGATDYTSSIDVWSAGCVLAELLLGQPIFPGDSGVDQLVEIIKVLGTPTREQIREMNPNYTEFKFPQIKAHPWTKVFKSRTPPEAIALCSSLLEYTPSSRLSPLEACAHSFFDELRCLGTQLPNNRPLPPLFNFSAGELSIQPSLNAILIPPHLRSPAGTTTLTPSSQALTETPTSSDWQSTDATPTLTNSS

[11] = target: Cyclin-dependent kinase 9 (Homo sapiens) (UniProt P50750); experiment: Inhibition of CDK9 in human A549 cells assessed as downregulation of p21 mRNA expression at 2 to 6 uM incubated for 90 mins by RT-qPCR analysis relative to control; assay type: cell-based; conditions: dose 2-6 µM
[12] = Transcription level in human HCT-116 cells nuclear extract fused with Gal4-VP16 at 10 uM in presence of ATP by phosphorimaging analysis relative to control
HEK-293T = experiment: Inhibition of transcription in human HEK293T cells nuclear extract fused with Gal4-VP16 at 10 uM in presence of ATP and KCL by phosphorimaging analysis; assay type: functional, subcellular; conditions: Nucleus
In short: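 In vitro transcription from the adenovirus core promoter (Gal-ML, 380 bp G-free cassette), soluble or bead-immobilised template, using HEK293T nuclear extract supplemented with recombinant Gal4-VP16. ATP 60 μM (low), 100 μM, or 500 μM (high); magnesium varied in one series. Transcripts quantified by phosphorimaging.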

[13] = target: Tyrosine-protein kinase ABL2 (Homo sapiens, UniProt P42684); experiment: Inhibition of ABL2 (unknown origin) assessed as residual activity at 10 uM incubated for 120 mins in presence of 33P-ATP by radiometric kinase assay relative to control
Tyrosine-protein kinase ABL2, sequence (P42684 whole entry): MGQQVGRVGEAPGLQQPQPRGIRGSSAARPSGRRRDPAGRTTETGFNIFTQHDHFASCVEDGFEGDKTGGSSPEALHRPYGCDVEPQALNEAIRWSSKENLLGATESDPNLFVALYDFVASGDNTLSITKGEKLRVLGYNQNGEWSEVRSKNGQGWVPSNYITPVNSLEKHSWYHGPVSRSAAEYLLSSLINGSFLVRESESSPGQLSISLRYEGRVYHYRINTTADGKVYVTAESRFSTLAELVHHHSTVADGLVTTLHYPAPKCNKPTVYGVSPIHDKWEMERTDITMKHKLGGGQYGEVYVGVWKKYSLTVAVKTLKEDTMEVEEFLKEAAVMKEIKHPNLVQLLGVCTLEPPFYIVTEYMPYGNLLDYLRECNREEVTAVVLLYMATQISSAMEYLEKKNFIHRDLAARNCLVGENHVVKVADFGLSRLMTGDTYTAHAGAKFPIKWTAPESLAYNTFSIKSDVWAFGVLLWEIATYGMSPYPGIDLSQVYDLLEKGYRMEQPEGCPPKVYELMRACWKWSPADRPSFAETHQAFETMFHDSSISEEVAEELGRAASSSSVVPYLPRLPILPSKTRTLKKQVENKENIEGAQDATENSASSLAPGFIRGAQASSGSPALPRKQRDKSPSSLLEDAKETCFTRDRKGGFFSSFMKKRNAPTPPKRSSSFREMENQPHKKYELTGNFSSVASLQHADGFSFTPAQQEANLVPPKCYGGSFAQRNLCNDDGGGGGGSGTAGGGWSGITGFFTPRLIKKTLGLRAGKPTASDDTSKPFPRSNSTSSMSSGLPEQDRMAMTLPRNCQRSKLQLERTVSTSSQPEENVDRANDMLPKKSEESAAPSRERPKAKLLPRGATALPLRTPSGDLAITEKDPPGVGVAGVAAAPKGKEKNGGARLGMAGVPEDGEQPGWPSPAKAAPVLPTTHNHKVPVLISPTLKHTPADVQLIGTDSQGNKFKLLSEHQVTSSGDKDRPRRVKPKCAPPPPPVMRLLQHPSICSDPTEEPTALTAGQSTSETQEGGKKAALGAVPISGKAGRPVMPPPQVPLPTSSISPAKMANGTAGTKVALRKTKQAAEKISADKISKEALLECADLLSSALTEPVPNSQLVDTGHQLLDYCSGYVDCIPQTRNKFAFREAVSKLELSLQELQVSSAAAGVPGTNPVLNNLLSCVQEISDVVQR

HeLa [14] = experiment: Inhibition of RNA synthesis in human HeLa cells stably transfected with luciferase reporter gene at 10 uM incubated for 30 mins followed by doxycycline addition and measured after 60 mins by RT-qPCR analysis relative to control; assay type: functional; conditions: 1.5 h, time 90 min; in short: as §1
[15] = target: Cyclin-dependent kinase 1/cyclin B1 (Homo sapiens, UniProt P06493); experiment: Inhibition of CDK1/Cyclin B1 (unknown origin) using ULight MBP peptide as substrate in presence of ATP incubated for 1 hr by FRET based LANCE Ultra KinaSelect screen assay; assay type: protein-complex assay
Cyclin-dependent kinase 1/cyclin B1, sequence (P06493 whole entry): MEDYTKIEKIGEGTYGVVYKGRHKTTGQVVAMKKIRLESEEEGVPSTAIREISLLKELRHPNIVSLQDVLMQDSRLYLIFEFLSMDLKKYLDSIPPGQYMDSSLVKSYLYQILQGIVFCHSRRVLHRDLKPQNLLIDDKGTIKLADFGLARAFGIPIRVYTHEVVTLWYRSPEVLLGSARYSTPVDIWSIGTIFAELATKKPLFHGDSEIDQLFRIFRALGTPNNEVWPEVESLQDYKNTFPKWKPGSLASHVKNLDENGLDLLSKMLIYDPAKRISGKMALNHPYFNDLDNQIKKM
Cyclin-dependent kinase 1/cyclin B1, sequence (P14635 whole entry, further chain): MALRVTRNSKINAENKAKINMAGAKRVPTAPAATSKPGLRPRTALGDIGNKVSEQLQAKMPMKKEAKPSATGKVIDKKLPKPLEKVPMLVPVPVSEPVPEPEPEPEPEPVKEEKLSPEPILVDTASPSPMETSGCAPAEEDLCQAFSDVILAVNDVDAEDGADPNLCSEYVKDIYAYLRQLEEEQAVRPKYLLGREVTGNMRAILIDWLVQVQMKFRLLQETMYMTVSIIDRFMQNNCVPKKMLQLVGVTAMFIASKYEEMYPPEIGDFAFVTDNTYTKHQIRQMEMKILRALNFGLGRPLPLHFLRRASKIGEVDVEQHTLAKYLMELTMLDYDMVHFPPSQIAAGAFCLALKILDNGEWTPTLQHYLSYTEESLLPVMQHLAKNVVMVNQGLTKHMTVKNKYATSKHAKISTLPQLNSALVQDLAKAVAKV
In short: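 Time-resolved FRET kinase assay with purified CDK-cyclin pairs. ULight MBP peptide substrate was 50 nM final. Buffer was 50 mM HEPES-KOH pH 7.5, 10 mM MgCl2, 1 mM EGTA and 2 mM DTT, with ATP at each kinase's KM (CDK2-cyclin A 3 μM). Reactions ran 1 h at room temperature, then 2 nM Eu-labelled anti-phospho antibody was added for detection. IC50 given as mean ± SD.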

MCF7 = experiment: Induction of apoptosis in human MCF7 cells at 10 uM incubated for 24 hrs by Annexin V-FITC/PI staining based flow cytometric analysis; assay type: functional, cell-based
In short: (§2)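 Cells grown at 37°C, 5% CO2 (A549, HeLa, MCF7 in DMEM high glucose; HCT116 in McCoy's 5A; THP1 and primary AML M4 apheresis blasts in RPMI1640), exposed to inhibitor or DMSO for 24 h. Apoptotic fraction by flow cytometry after annexin V-fluorescein/propidium iodide double staining. Means ± SD of three biological replicates; AML blasts from one patient, three technical replicates. Student's t-test versus DMSO/untreated.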

THP-1 = experiment: Induction of apoptosis in human THP-1 cells at 10 uM incubated for 24 hrs by Annexin V-FITC/PI staining based flow cytometric analysis relative to control; assay type: functional; in short: as §2
[16] = target: Cyclin-dependent kinase 4/cyclin D1 (Homo sapiens, UniProt P11802); experiment: Inhibition of CDK4/Cyclin D1 (unknown origin) using ULight MBP peptide as substrate in presence of ATP incubated for 1 hr by FRET based LANCE Ultra KinaSelect screen assay; assay type: protein-complex assay
Cyclin-dependent kinase 4/cyclin D1, sequence (P11802 whole entry, the tested form may be a part): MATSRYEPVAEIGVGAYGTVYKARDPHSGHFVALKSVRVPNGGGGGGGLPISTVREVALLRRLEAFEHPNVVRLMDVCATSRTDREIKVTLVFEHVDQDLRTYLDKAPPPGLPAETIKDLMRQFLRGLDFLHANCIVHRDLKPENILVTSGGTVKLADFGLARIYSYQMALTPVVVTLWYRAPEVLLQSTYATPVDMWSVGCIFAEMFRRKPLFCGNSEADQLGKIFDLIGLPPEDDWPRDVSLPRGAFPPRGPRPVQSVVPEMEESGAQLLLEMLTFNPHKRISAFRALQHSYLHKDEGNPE
Cyclin-dependent kinase 4/cyclin D1, sequence (P24385 whole entry, further chain, the tested form may be a part): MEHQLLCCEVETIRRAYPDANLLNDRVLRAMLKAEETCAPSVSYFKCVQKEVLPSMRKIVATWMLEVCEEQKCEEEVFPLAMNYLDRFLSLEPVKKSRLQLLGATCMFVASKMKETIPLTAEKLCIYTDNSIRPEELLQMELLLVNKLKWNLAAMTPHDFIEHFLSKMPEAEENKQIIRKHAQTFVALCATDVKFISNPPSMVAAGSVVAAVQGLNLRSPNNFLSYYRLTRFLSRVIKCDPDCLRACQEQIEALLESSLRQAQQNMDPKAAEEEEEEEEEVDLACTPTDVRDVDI

A549 = experiment: Transcription level in human A549 cells nuclear extract fused with Gal4-VP16 at 10 uM in presence of ATP by phosphorimaging analysis relative to control
[17] = target: Cyclin-dependent kinase 9 (Homo sapiens) (UniProt P50750); experiment: Inhibition of CDK9 in human HeLa cells assessed as upregulation of serine 2 phosphorylation at 10 uM incubated for 1 hr by chromatin immunoprecipitation assay; assay type: cell-based
[18] = target: Cyclin-dependent kinase 9 (Homo sapiens) (UniProt P50750); experiment: Inhibition of CDK9 in human HeLa cells assessed as downregulation of Serine 2 phosphorylation by measuring fold decrease at 10 uM incubated for 60 mins by Western blotting analysis; assay type: cell-based
[19] = target: Cyclin-dependent kinase 9 (Homo sapiens) (UniProt P50750); experiment: Inhibition of CDK9 in human A549 cells assessed as downregulation of CCND1 mRNA expression at 1 to 10 uM incubated for 90 mins by RT-qPCR analysis relative to control; assay type: cell-based; conditions: dose 1-10 µM

COc1ccccc1-c1cc(Nc2cccc(NS(C)(=O)=O)c2)ncn1
inhibition [1]: 50% | Activity [2]: 17.5% | inhibition [3]: Active | Activity [4]: 6% | inhibition (HeLa [5]): Dose-Dependent Effect | inhibition [6]: Active | fold change (FC) [7]: 1.6 | inhibition [8]: Active | level, % of control at 10 µM [9]: 20% | Activity [10]: 9.5% | inhibition [11]: 50% | level, % of control at 10 µM [12]: 20% | inhibition (HEK-293T): Active | Activity [13]: 27% | inhibition at 10 µM (HeLa [14]): 80% | IC50 [15]: 5.51 µM | Activity (MCF7): Active | Activity (THP-1): 45% | IC50 [16]: 9.24 µM | level, % of control at 10 µM (A549): 20% | inhibition [17]: Active | fold change (FC) [18]: 1.6 | inhibition [19]: 50%
